Laboratory results: ChEMBL document CHEMBL1131342, “Design, synthesis, and antiviral activity of alpha-nucleosides: D- and L-isomers of lyxofuranosyl- and (5-deoxylyxofuranosyl)benzimidazoles” (J Med Chem, 1998)

How the values were obtained:
Human alphaherpesvirus 1 [1] = assay: Antiviral activity evaluated by their ability to inhibit the KOS strain of herpes simplex virus type-1 (HSV-1).ELISA was used
KB = assay: Compound was evaluated for the cytotoxicity by the inhibition of KB cell growth.; assay type: functional, cell-based; conditions: Homo sapiens
Outline: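 KB cells plated at 3000–5000 cells/well and incubated overnight. Compound added in quadruplicate at six to eight concentrations, 48 h at 37 °C under CO₂, spanning two population doublings. Ethanol fixation, 0.1% crystal violet stain, dye eluted with acidified ethanol, absorbance at 570 nm. IC50 by regression on log concentration; 2-acetylpyridine thiosemicarbazone control.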

Human betaherpesvirus 5 [2] = assay: Antiviral activity assayed by ability to inhibit Towne strain of HCMV virus; assay type: functional, organism-based
Outline: (§1)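 HFF monolayers in 24-well dishes infected with about 100 pfu HCMV/cm² (Towne or AD169). After adsorption, compound in growth medium at four to eight concentrations, duplicate wells, 7 days at 37 °C. Crystal violet stain, microscopic plaques counted, percent reduction vs no drug. IC50 from regression on log concentration; ganciclovir control.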

Homo sapiens = organism: Homo sapiens; assay: Compound was evaluated for the cytotoxicity scored on HFF cells at time of HCMV plaque enumeration.; assay type: functional
Outline: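 Stationary HFF cells not affected by virus, inspected microscopically for visual cytotoxicity at the time of HCMV plaque counting (7 days, 37 °C). Duplicate experiments.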

Human betaherpesvirus 5 [3] = assay: Compound was evaluated for the Antiviral activity against the AD169 strain of HCMV virus.; assay type: functional, organism-based
Outline: as §1

Human betaherpesvirus 5 [4] = assay: Compound was evaluated for its antiviral activity against HCMV virus using Yield reduction assay.
Human betaherpesvirus 5 [5] = assay: Compound was evaluated for the Yield reduction assays on HCMV virus,; assay type: functional
Outline: (§2)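 HFF cells in 96-well plates inoculated with HCMV at moi 0.5–1 pfu/cell. Compound in duplicate at 100 to 0.14 μM (1:3 serial dilutions), 7 days at 37 °C, then one freeze–thaw. Progeny titred by serial 1:3 dilution onto fresh HFF monolayers with plaque counting. IC90 from linear regression vs log concentration; ganciclovir control.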

Human betaherpesvirus 5 [6] = assay: Compounds was evaluated for the Antiviral activity against the AD169 strain of HCMV virus.; assay type: functional, organism-based
Outline: as §1

Human betaherpesvirus 5 [7] = assay: Compound was evaluated for its antiviral activity by its ability to inhibit Towne strain of HCMV virus.The plaque assay was used; assay type: functional, organism-based
Outline: as §1

Human alphaherpesvirus 1 [8] = assay: Antiviral activity against KOS strain of herpes simplex virus type-1 (HSV-1).ELISA was used
Human alphaherpesvirus 1 [9] = assay: Antiviral activity evaluated by its ability to inhibit the KOS strain of herpes simplex virus type-1 (HSV-1).ELISA was used
Human betaherpesvirus 5 [10] = assay: Compound was evaluated for antiviral activity against HCMV virus using yield reduction assay.; assay type: functional
Outline: as §2

| Structure (SMILES) | IC50 (Human alphaherpesvirus 1 [1]) [µM] | IC50 (KB) [µM] | IC50 (Human betaherpesvirus 5 [2]; Human betaherpesvirus 5) [µM] | IC50 (Homo sapiens) [µM] | IC90 (Human betaherpesvirus 5 [4]) [µM] | also measured |
| --- | --- | --- | --- | --- | --- | --- |
| OC[C@H]1O[C@H](n2c(Cl)nc3cc(Cl)c(Cl)cc32)[C@@H](O)[C@H]1O | 90 | > 100 | 18 | > 100 | > 100 | IC50 (Human betaherpesvirus 5 [3]; Human betaherpesvirus 5): 9 µM |
| C[C@H]1O[C@@H](n2c(Br)nc3cc(Cl)c(Cl)cc32)[C@H](O)[C@@H]1O | 50 | > 100 | 32 | 100 | 12 |  |
| CSc1nc2cc(Cl)c(Cl)cc2n1[C@@H]1O[C@H](CO)[C@@H](O)[C@H]1O | > 100 | > 100 | > 100 | > 100 | > 100 |  |
| OC[C@H]1O[C@@H](n2c(S)nc3cc(Cl)c(Cl)cc32)[C@H](O)[C@@H]1O | > 100 | > 100 | > 100 | > 100 | > 100 |  |
| CCCNc1nc2cc(Cl)c(Cl)cc2n1[C@@H]1O[C@H](C)[C@@H](O)[C@H]1O |  |  | 10 | > 100 | 2 |  |
| C[C@H]1O[C@@H](n2c(Cl)nc3cc(Cl)c(Cl)cc32)[C@H](O)[C@@H]1O | 60 | 75 | 32 | 45 | 8 |  |
| CCCNc1nc2cc(Cl)c(Cl)cc2n1[C@@H]1O[C@H](CO)[C@@H](O)[C@H]1O | > 100 | > 100 | 60 | > 100 | 17 | IC50 (Human betaherpesvirus 5 [3]; Human betaherpesvirus 5): 32 µM |
| CNc1nc2cc(Cl)c(Cl)cc2n1[C@@H]1O[C@H](CO)[C@@H](O)[C@H]1O | > 100 | > 100 | > 100 | > 100 | > 100 |  |
| CNc1nc2cc(Cl)c(Cl)cc2n1[C@@H]1O[C@@H](CO)[C@@H](O)[C@H]1O | > 100 | > 100 | > 100 | > 100 |  |  |
| C[C@@H]1O[C@@H](n2c(Cl)nc3cc(Cl)c(Cl)cc32)[C@H](O)[C@@H]1O | 20 | 60 | 0.2 | 32 | 0.2 |  |
| OC[C@@H]1O[C@@H](n2c(S)nc3cc(Cl)c(Cl)cc32)[C@H](O)[C@@H]1O | > 100 | > 100 | > 100 | > 100 | > 100 |  |
| CSc1nc2cc(Cl)c(Cl)cc2n1[C@@H]1O[C@@H](CO)[C@@H](O)[C@H]1O | > 100 | > 100 | > 100 | > 100 |  |  |
| CCCNc1nc2cc(Cl)c(Cl)cc2n1[C@@H]1O[C@@H](C)[C@@H](O)[C@H]1O | > 100 | 65 | 32 | 100 | 2.8 |  |
| C[C@@H]1O[C@@H](n2c(Br)nc3cc(Cl)c(Cl)cc32)[C@H](O)[C@@H]1O | > 100 | 60 | 0.4 | 32 | 2 |  |
| CCCNc1nc2cc(Cl)c(Cl)cc2n1[C@@H]1O[C@@H](CO)[C@@H](O)[C@H]1O | > 100 | > 100 | > 100 | > 100 | 19 | IC50 (Human betaherpesvirus 5 [3]; Human betaherpesvirus 5): 11 µM |
| OC[C@H]1O[C@@H](n2c(Cl)nc3cc(Cl)c(Cl)cc32)[C@H](O)[C@@H]1O | > 100 | > 100 |  | 190 | 3.4 | IC50 (Human betaherpesvirus 5 [2]): 18 µM; IC90 (Human betaherpesvirus 5 [5]): 1.4 µM; IC50 (Human betaherpesvirus 5 [6]): 1.8 µM; IC50 (Human betaherpesvirus 5 [3]; Human betaherpesvirus 5): 2.6 µM |
| OC[C@H]1O[C@H](n2c(Br)nc3cc(Cl)c(Cl)cc32)[C@@H](O)[C@H]1O (stereo in doubt; 4a) |  |  |  |  | 0.8 | IC50 (Human betaherpesvirus 5 [7]): 2.8 µM; IC50 (Human alphaherpesvirus 1 [8]): > 100 µM; IC50 (Human betaherpesvirus 5 [3]): 0.8 µM |
| OC[C@H]1O[C@H](n2c(Br)nc3cc(Cl)c(Cl)cc32)[C@@H](O)[C@H]1O (stereo in doubt; 4b) |  | > 100 | 6 | > 100 |  | IC50 (Human alphaherpesvirus 1 [9]): 50 µM; IC90 (Human betaherpesvirus 5 [10]): 65 µM; IC50 (Human betaherpesvirus 5 [3]): 4.2 µM |
| O=C(O)P(=O)(O)O [FOSCARNET] |  |  |  | > 100 |  |  |
| Nc1nc2c(ncn2COC(CO)CO)c(=O)[nH]1 [GANCICLOVIR] |  | > 100 |  | > 100 |  | IC90 (Human betaherpesvirus 5 [5]): 1.6 µM |
